Source: ChEMBL document CHEMBL3994608, “Design, synthesis and antimicrobial activities of thiouracil derivatives containing triazolo-thiadiazole as SecA inhibitors” (Eur J Med Chem, 2017)
In brackets after ≈: the same amount, converted by molar mass.

Assays:
[1] = system: Bacillus amyloliquefaciens; assay: Antibacterial activity against Bacillus amyloliquefaciens at 25 ug/ml after overnight incubation by plate colony counting method relative to control; format: functional
In short: (§1)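 Plate colony counting on nutrient agar. Suspensions made from fresh colonies on NA slants grown 24 h, then serially diluted tenfold in sterile water. Duplicate aliquots of the 10^-5 and 10^-6 dilutions spread on NA plates containing test compound at 25 µg/mL; control plates NA only. Incubated overnight at 35 °C, colonies counted, inhibition given as percentage.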

Staphylococcus aureus = assay: Antibacterial activity against Staphylococcus aureus at 25 ug/ml after overnight incubation by plate colony counting method relative to control; format: functional; in short: as §1
Bacillus subtilis = assay: Antibacterial activity against Bacillus subtilis at 25 ug/ml after overnight incubation by plate colony counting method relative to control; format: functional; in short: as §1
[2] = Inhibition of Escherichia coli BL21.19 SecA after 30 mins by malachite green dye-based assay
In short: (§2)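 SecA ATPase from E. coli BL21.19. Reaction contains Tris-HCl buffer (pH 7.6, with KCl, NH4Cl, DTT, Mg(OAc)2), […], […] and sample, diluted with distilled water; water as blank. Incubated 37 °C for 30 min. Malachite green/ammonium molybdate/Triton X-100 colour reagent added, then 34% citrate after 1 min. Absorbance read at 660 nm and inhibition calculated from it.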

Escherichia coli [3] = assay: Inhibition of Escherichia coli BL21.19 SecA at 10 ug/ml after 30 mins by malachite green dye-based assay relative to control; in short: as §2
Escherichia coli [4] = assay: Inhibition of Escherichia coli BL21.19 SecA at 20 ug/ml after 30 mins by malachite green dye-based assay relative to control; in short: as §2

SMILES	inhibition at 25 µg/mL [1] [%]	inhibition at 25 µg/mL (Staphylococcus aureus) [%]	inhibition at 25 µg/mL (Bacillus subtilis) [%]	IC50 [2]	inhibition (Escherichia coli [3]) [%]	inhibition (Escherichia coli [4]) [%]
N#Cc1c(-c2c(Cl)cccc2Cl)nc(SCc2ccc(-c3nn4c(-c5c(Cl)cccc5Cl)nnc4s3)cc2)[nH]c1=O	86	82	84	–	–	–
N#Cc1c(-c2ccc(-c3ccccc3)cc2)nc(SCc2ccc(-c3nn4c(-c5ccccc5Cl)nnc4s3)cc2)[nH]c1=O	81	83	88	–	–	–
N#Cc1c(-c2c(Cl)cccc2Cl)nc(SCc2ccc(-c3nn4c(-c5ccccc5Cl)nnc4s3)cc2)[nH]c1=O	78	56	63	–	–	–
CCn1cc(C(=O)O)c(=O)c2cc(F)c(N3CCNCC3)cc21 [NORFLOXACIN]	89	86	85	–	–	–
N#Cc1c(-c2ccc(Cl)cc2)nc(SCc2ccc(-c3nn4c(-c5ccccc5)nnc4s3)cc2)[nH]c1=O	62	49	51	–	–	–
N#Cc1c(-c2ccc(-c3ccccc3)cc2)nc(SCc2ccc(-c3nn4c(-c5c(Cl)cccc5Cl)nnc4s3)cc2)[nH]c1=O	82	84	86	–	–	–
N#Cc1c(-c2ccccc2)nc(SCc2ccc(-c3nn4c(-c5ccccc5)nnc4s3)cc2)[nH]c1=O	57	44	48	–	–	–
N#Cc1c(-c2ccccc2Cl)nc(SCc2ccc(-c3nn4c(-c5ccccc5)nnc4s3)cc2)[nH]c1=O	66	46	55	–	–	–
N#Cc1c(-c2ccc(Cl)cc2Cl)nc(SCc2ccc(-c3nn4c(-c5ccccc5Cl)nnc4s3)cc2)[nH]c1=O	80	85	92	Nd(Insoluble)	–	–
N#Cc1c(-c2c(Cl)cccc2Cl)nc(SCc2ccc(-c3nn4c(-c5ccccc5)nnc4s3)cc2)[nH]c1=O	60	56	49	–	–	–
N#Cc1c(-c2ccc(Cl)cc2Cl)nc(SCc2ccc(-c3nn4c(-c5c(Cl)cccc5Cl)nnc4s3)cc2)[nH]c1=O	78	81	86	–	–	–
N#Cc1c(-c2ccc(-c3ccccc3)cc2)nc(SCc2ccc(-c3nn4c(-c5ccccc5)nnc4s3)cc2)[nH]c1=O	58	68	57	–	–	–
N#Cc1c(-c2ccc(-c3ccccc3)cc2)nc(SCc2ccc(CSc3nc(-c4ccc(-c5ccccc5)cc4)c(C#N)c(=O)[nH]3)cc2)[nH]c1=O	85	87	62	20.8 µg/mL (≈ 29.2 µM)	–	–
N#Cc1c(-c2ccc(Cl)cc2Cl)nc(SCc2ccc(-c3nn4c(-c5ccccc5)nnc4s3)cc2)[nH]c1=O	82	88	90	9.7 µg/mL (≈ 16.5 µM)	51	72
